Measurements taken from the array DNA melting data of Ke et al. (doi:10.1101/2024.01.08.574731).

Key:
[1] = melting temperature; fluorescence melt of hairpins on a sequencing array, two-state fit, raised by 9.35 °C to match UV melts; conditions: sodium 0.088 M
How it was run: (§1)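 Melting temperature and folding enthalpy were obtained by bootstrapped two-state fitting. Fits used Cy3 fluorescence of library hairpins with annealed Cy3 and quencher oligos on a sequenced MiSeq flow cell, imaged in 50 mM Na-HEPES pH 8.0, 25 mM NaCl in 2.5 °C steps up to 60 °C and normalised to pre-quench Cy3 and control constructs. Four replicates were combined by inverse-variance weighting, and fitted temperatures were raised by 9.35 °C to match UV melts.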

[2] = folding enthalpy; higher = less favourable; fluorescence melt of hairpins on a sequencing array, two-state fit; conditions: sodium 0.088 M
How it was run: as §1

| Sequence | Tm [1] | folding enthalpy [2] |
| --- | --- | --- |
| GGGCTACCGAAAGGTCCC (((..(((....)))))) | 39.4 °C | -18.8 kcal/mol |
| GCGTCGCGAAAGCTACGC ((((.((....)).)))) | 66.9 °C | -29.4 kcal/mol |
| GACGGGACGAAAGTCGTC (((..(((....)))))) | 45.8 °C | -17.1 kcal/mol |
| GGTGCGGGAAACCGCGTC (..((((....))))..) | 44.1 °C | -11.5 kcal/mol |
| GAAGTGAAAACTTC (((((....))))) | 43.1 °C | -23.2 kcal/mol |
| GTACACGGAAACGTGTGC (.(((((....))))).) | 56.2 °C | -27.1 kcal/mol |
| GGTACGCGAAAGCGCACC (((.(((....))).))) | 57.6 °C | -28.6 kcal/mol |
| GTAGGCGAAAGCCACTAC ((((((....)))..))) | 47.3 °C | -11.9 kcal/mol |
| GATCCGGACCCGGATC ((((((....)))))) | 61.1 °C | -36.9 kcal/mol |
| GCCAGCGAAAGCTTCGGC ((((((....)))..))) | 47.8 °C | -23.7 kcal/mol |
| GAAATCCCGAAAGGGTTC (((..(((....)))))) | 26.2 °C | -9.79 kcal/mol |
| GCGAAGCGAAAGCTCAGC ((..(((....)))..)) | 41.1 °C | -7.68 kcal/mol |
| GATCTCTAGCGAGATC ((((((....)))))) | 49.9 °C | -23.1 kcal/mol |
| GGTACCGGAAACGGTACC (((((((....))))))) | 69 °C | -30.5 kcal/mol |
| GATTGGACGAAAGTCATC (((..(((....)))))) | 27 °C | -10.5 kcal/mol |
| GCTAACCGAAAGGTAAGC (((.(((....))).))) | 52.1 °C | -30.8 kcal/mol |
| GGTCCCGAAAGGGTAACC ((((((....)))..))) | 42.2 °C | -18 kcal/mol |
| GATCTAACAGTAGATC ((((((....)))))) | 36.5 °C | -15.6 kcal/mol |
| GATACCGGAAACGGTGTC ((.((((....)))).)) | 52.1 °C | -28.8 kcal/mol |
| GGTACTGGAAACAGTACC (((((((....))))))) | 61.5 °C | -50.7 kcal/mol |
| GGCAGGTCGAAAGACGCC (((..(((....)))))) | 53.5 °C | -24 kcal/mol |
| GATCAATATCTTGATC ((((((....)))))) | 42.6 °C | -30.6 kcal/mol |
| GCGACCCCGAAAGGGCGC (((..(((....)))))) | 67.7 °C | -29.1 kcal/mol |

| Sequence | Tm [1] | folding enthalpy [2] |
| --- | --- | --- |
| GCCTGGCGAAAGCCTTGC ((..(((....)))..)) | 42.1 °C | -13 kcal/mol |
| GGTCTCGAAAGAGGACC ((((((....))).))) | 49.5 °C | -28.3 kcal/mol |
| GTATAGGGAAACTTATAC (((((.(....).))))) | 27.7 °C | -14.2 kcal/mol |
| GATCTTCATGAAGATC ((((((....)))))) | 51.1 °C | -43.4 kcal/mol |
| GAAACGACGAAAGTCTTC (((..(((....)))))) | 29.5 °C | -9.41 kcal/mol |
| GGTAGAGCGAAAGCTACC (((..(((....)))))) | 45.5 °C | -17.3 kcal/mol |
| GACTCCGAAAGGATCGTC ((((((....)))..))) | 42.1 °C | -23.3 kcal/mol |
| GGATACGGAAACGTATTC (.(((((....))))).) | 45.2 °C | -24.8 kcal/mol |
| GATCGTCTGAACGATC ((((((....)))))) | 55.6 °C | -39.6 kcal/mol |
| CGATAACGGAAACGTTCG (((..(((....)))))) | 35.6 °C | -16.1 kcal/mol |
| GGGCTGGGAAACCAGTCC ((.((((....)))).)) | 57.3 °C | -42.5 kcal/mol |
| GCTAATCGAAAGATAGC (((.(((....)))))) | 44.6 °C | -26.4 kcal/mol |
| GTATACGAAAGTACATAC ((((((....)))..))) | 21.3 °C | -10.6 kcal/mol |
| GATCTTGCGTAAGATC ((((((....)))))) | 43.6 °C | -39.6 kcal/mol |
| GTCCACGAAAGTGATGAC ((((((....)))..))) | 39.4 °C | -14.8 kcal/mol |
| GACACACGAAAGTGAGTC (((.(((....))).))) | 56.1 °C | -31 kcal/mol |
| GACCTCGGAAACGAGATC ((.((((....)))).)) | 40.5 °C | -20.3 kcal/mol |
| GAAAGTGAAAACTTTC ((((((....)))))) | 47.7 °C | -27.2 kcal/mol |
| GGTACAGGAAACTGCACC (((.(((....))).))) | 44.2 °C | -32.5 kcal/mol |
| GTGATCCGAAAGGAGCAC (((.(((....))).))) | 66.4 °C | -41.5 kcal/mol |
| GCAATGTCGAAAGACTGC (((..(((....)))))) | 44.9 °C | -20.3 kcal/mol |
| GTTTTGGGAAACTAAGAC ((.((.(....).)).)) | 29 °C | -9.09 kcal/mol |
| CGCATCCGGAAACGGGCG (((..(((....)))))) | 46.9 °C | -26.7 kcal/mol |

| Sequence | Tm [1] | folding enthalpy [2] |
| --- | --- | --- |
| GATCTTTGTGAAGATC ((((((....)))))) | 47.7 °C | -41.7 kcal/mol |
| GGTTCAGAAATGAACC ((((((....)))))) | 54.6 °C | -38.8 kcal/mol |
| GCGATACGAAAGTACCGC (((.(((....))).))) | 54.2 °C | -43.2 kcal/mol |
| GATCGAGCGTTCGATC ((((((....)))))) | 52.1 °C | -45.4 kcal/mol |
| GCCGTTGCGAAAGCAGGC (((..(((....)))))) | 62.3 °C | -31.7 kcal/mol |
| CGCTCGGAAACGATCGCG ((((((....)))..))) | 40.2 °C | -24.2 kcal/mol |
| GGGGTCGAAAGACTACCC ((((((....)))..))) | 45.2 °C | -18 kcal/mol |
| TAGATGAAAATCTA (((((....))))) | 26.1 °C | -10.1 kcal/mol |
| GATCACTGCCGTGATC ((((((....)))))) | 55.9 °C | -44.5 kcal/mol |
| GAATGCCGAAAGGCCTTC (((.(((....))).))) | 41.3 °C | -17 kcal/mol |
| CGGTACGGAAACGTCCG (((.(((....)))))) | 47.7 °C | -20.9 kcal/mol |
| GGGCGGGGAAACCCGTCC ((.((((....)))).)) | 65 °C | -37.3 kcal/mol |
| GATCATCGTTATGATC ((((((....)))))) | 47.2 °C | -32.4 kcal/mol |
| GCAGAGCGAAAGCATTGC (((..((....))..))) | 49.9 °C | -17.3 kcal/mol |
| GCAGGTGGAAACGCCTGC (((((.(....).))))) | 61.8 °C | -46.6 kcal/mol |
| GGTTCCGAAAGGAAAACC ((((((....)))..))) | 43.6 °C | -18.5 kcal/mol |
| GGAAGAGGAAACTCTTCC (((((((....))))))) | 58.2 °C | -42.1 kcal/mol |
| GATCTACCCTAGATC ((((((...)))))) | 40.7 °C | -24.7 kcal/mol |
| GACGTGGCGAAAGCCGTC (((..(((....)))))) | 50.4 °C | -16.5 kcal/mol |
| GCGTTATCGAAAGATCGC (((..(((....)))))) | 44.3 °C | -26.1 kcal/mol |
| GTTTGGCGAAAGCCGAAC (((.(((....))).))) | 58.8 °C | -20.6 kcal/mol |
| GATCCACACATGGATC ((((((....)))))) | 52.4 °C | -40 kcal/mol |
| GATCAGGTAGCTGATC ((((((....)))))) | 53.4 °C | -39.7 kcal/mol |

| Sequence | Tm [1] | folding enthalpy [2] |
| --- | --- | --- |
| GTCGGTGGAAACGCCGAC (((((.(....).))))) | 63.2 °C | -50 kcal/mol |
| GAACCCGAAAGGGCTTC ((((((....))).))) | 46.3 °C | -15 kcal/mol |
| GATCTCTCTCGAGATC ((((((....)))))) | 52 °C | -37.2 kcal/mol |
| GTTTCACGAAAGTGCAAC (((.(((....))).))) | 41.1 °C | -26.9 kcal/mol |
| GCGTGGCGAAAGCCTTGC ((..(((....)))..)) | 48 °C | -16.4 kcal/mol |
| GGAGCAGGAAACTGCTCC (((((((....))))))) | 69.1 °C | -33.4 kcal/mol |
| GAAATACGAAAGTAATTC (((.(((....))).))) | 32.9 °C | -15 kcal/mol |
| GGTATTCCGAAAGGAACC (((..(((....)))))) | 29.4 °C | -12.8 kcal/mol |
| GAGAGAGGAAACTCTTTC ((.((((....)))).)) | 29.9 °C | -20.5 kcal/mol |
| GCCGGGCGAAAGCCCTGC ((.((((....)))).)) | 57.2 °C | -14.9 kcal/mol |
| GTTCCCGGAAACGAGAAC ((((.((....)).)))) | 40.8 °C | -30.2 kcal/mol |
| GGGGTCGAAAGACCGCCC ((((((....)))..))) | 52.7 °C | -11.3 kcal/mol |
| GCTTTCGAAAGAAGAGC ((((((....))).))) | 37.3 °C | -17.5 kcal/mol |
| GATCTATGGTAGATC ((((((...)))))) | 36.9 °C | -28.9 kcal/mol |
| GTTGGACGAAAGTCTAAC (((.(((....))).))) | 51.4 °C | -26.3 kcal/mol |
| GGGAACGAAAGTTCCCCC ((((((....)))..))) | 68.4 °C | -9.06 kcal/mol |
| GATCGGCGAACCGATC ((((((....)))))) | 56.2 °C | -38.2 kcal/mol |
| GATCGGACAACCGATC ((((((....)))))) | 53.5 °C | -34.7 kcal/mol |
| GCGAAGCGAAAGCCCCGC (((..((....))..))) | 36.3 °C | -7.44 kcal/mol |
| GGCACCGAAAGGTGAGCC ((((((....)))..))) | 52.6 °C | -13.3 kcal/mol |
| GCTTTGCGAAAGCGACGC ((.(.((....)).).)) | 47.6 °C | -15.2 kcal/mol |
| CGTCACGGAAACGTACG (((.(((....)))))) | 40 °C | -22.8 kcal/mol |
| GATCAAAAATTTGATC ((((((....)))))) | 39 °C | -28.7 kcal/mol |
